Kir21 inh: blocks the mouse Kir2.1 inward-rectifier potassium channel | P35561 | HEK293-Kir2.1, FluxOR thallium flux fluorescence; hits give low values | B-score at 10 µM | 310,000 compounds, 0.85% hits | AID 1672;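 active = fluorescence ratio B-score at or below minus 3 SD of library scores, with starting-brightness B-score within 2 SD, cut at about -4.2 in these data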;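 note: channel flux triggered by added potassium and thallium sulfate stimulus; B-score of peak minus minimum fluorescence over baseline after thallium stimulus; more negative B-score means stronger Kir2.1 block with less thallium influx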
TRPC6 inhibitor: blocks the mouse TRPC6 cation channel; 310,000 compounds, 1.1% hits; HEK293-TRPC6, membrane potential dye, ACh-evoked depolarization; hits give low values; B-score at 10 µM;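 active = B-score under library mean minus 3 SD, initial fluorescence not abnormally high, positive integrated signal ratio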;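 note: B-score derived from integrated fluorescence ratio over the kinetic read; more negative B-score means stronger inhibition of depolarization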
TRPC4 block: blocks the mouse TRPC4 cation channel; B-score at 10 µM; 300,000 compounds, 0.39% hits; Q9QUQ5; HEK293 TRPC4beta/mu-opioid, DAMGO-evoked Fluo4 calcium flux; hits give low values; AID 2247;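 active = B-score over 3 SD under the library average, no early fluorescence shift, positive overall ratio signal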
Target sequence (Q9QUQ5 whole entry, looked up): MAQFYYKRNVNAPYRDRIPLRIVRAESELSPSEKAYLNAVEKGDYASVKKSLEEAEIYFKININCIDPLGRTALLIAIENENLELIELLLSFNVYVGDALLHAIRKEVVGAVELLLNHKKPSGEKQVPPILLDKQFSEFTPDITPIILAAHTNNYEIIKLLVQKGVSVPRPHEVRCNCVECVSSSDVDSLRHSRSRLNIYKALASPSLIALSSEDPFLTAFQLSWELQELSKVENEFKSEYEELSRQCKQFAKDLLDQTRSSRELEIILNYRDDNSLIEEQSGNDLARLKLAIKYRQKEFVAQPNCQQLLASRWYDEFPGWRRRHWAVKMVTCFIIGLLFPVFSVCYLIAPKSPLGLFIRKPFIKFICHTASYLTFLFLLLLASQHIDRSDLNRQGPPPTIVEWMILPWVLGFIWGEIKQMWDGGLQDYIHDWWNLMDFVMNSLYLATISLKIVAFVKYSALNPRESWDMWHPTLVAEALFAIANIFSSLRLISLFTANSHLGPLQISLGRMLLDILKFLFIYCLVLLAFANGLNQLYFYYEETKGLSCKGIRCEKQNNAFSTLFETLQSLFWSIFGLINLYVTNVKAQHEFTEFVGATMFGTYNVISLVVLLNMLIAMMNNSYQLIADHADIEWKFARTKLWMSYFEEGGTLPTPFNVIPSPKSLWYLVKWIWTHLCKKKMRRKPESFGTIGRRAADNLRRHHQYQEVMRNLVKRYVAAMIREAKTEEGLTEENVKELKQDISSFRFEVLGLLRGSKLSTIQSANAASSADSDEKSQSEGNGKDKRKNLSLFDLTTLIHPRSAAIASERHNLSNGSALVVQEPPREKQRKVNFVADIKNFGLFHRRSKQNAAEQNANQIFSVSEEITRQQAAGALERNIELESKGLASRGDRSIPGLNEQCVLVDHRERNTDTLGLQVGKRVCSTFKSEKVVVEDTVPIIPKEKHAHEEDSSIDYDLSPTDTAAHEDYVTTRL
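System: stable TRPC4beta/mu-opioid receptor HEK293 cells; Dosing: single-point compound dosing; Measured by: Fluo4 Ca2+ flux fluorescence; Read-out basis: per-well B score of integrated baseline-normalized Fluo4 ratio.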
TRPC6 act: activates the mouse TRPC6 cation channel. 310,000 compounds, 0.13% hits. Q61143. B-score at 10 µM. HEK293-TRPC6 membrane potential dye fluorescence; hits give high values;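 active = B-score of the integrated fluorescence ratio above library mean plus 3 SD, and starting fluorescence ratio within library mean plus 5 SD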;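 note: higher score means more depolarization so channel activation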
TRPC4 PAM: allosterically enhances the mouse TRPC4 cation channel; HEK293 TRPC4beta/mu-opioid, DAMGO EC20, Fluo-4 Ca2+ flux; hits give high values; B-score at 10 µM; 310,000 compounds, 0.42% hits; AID 2227;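 active = B-score of calcium response area above 5 SD of library B-scores, with initial fluorescence ratio within 5 SD of library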
TRPC4 agonist: opens the mouse TRPC4 cation channel. Q9QUQ5. HEK293 TRPC4beta/mu-opioid, Fluo4 calcium fluorescence; hits give high values. B-score at 10 µM. 310,000 compounds, 0.49% hits. AID 2237;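 active = B-score above 5 SD of library B-scores, and initial fluorescence ratio not above library mean plus 5 SD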;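 note: positive B-score marks a calcium rise read as TRPC4 activation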
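Incubation: 45 min room-temperature Fluo4 loading, 110 s read / System: HEK293 cells stably co-expressing mouse TRPC4beta and mu-opioid receptor / Signal: Fluo4 fluorescence, kinetic / Control set: buffer (low) and maximal DAMGO (high) / Measure: integrated baseline-normalised fluorescence ratio, converted to per-well B score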
Numbers stand for hits; - = inactive. Most compounds without a hit are left out; they make up all but 2.9% or so of the library.

SMILES | Kir21 inh | TRPC6 inhibitor | TRPC4 block | TRPC6 act | TRPC4 PAM | TRPC4 agonist
O=C(c1cc(-c2ccc(Cl)c(Cl)c2)on1)N1CCN(c2ccccc2)CC1 | - | - | - | - | - | -
COc1cc(/C=N/NC(=O)CN2CCCCC2)ccc1OCc1ccc(Br)cc1 | -6.6 | - | - | - | - | -
O=C(COc1ccc2c3c(c(=O)oc2c1)CCCC3)N1CCN(c2ccc(F)cc2)CC1 | - | - | - | - | - | -
CC(=O)OCCNc1cc(Sc2nc3ccccc3[nH]2)c2nonc2c1[N+](=O)[O-] | -4.5 | - | - | - | - | -
Cc1ccc(S(=O)(=O)N2CCN(C(=O)CCC(=O)NCCc3ccc(F)cc3)CC2)cc1 | - | - | - | - | - | -
Nc1[nH][nH]c(=O)c1N=Nc1cccc(Cl)c1 | - | - | - | - | 10 | -
COC(=O)c1ccc(Cn2nnc3c(=O)[nH]c(C4CCCN(S(=O)(=O)c5cccc(Cl)c5)C4)nc32)cc1 (configuration not stated) | - | - | - | - | - | -
CC1CN(c2nc3c(c(=O)n(Cc4ccc(Cl)c(Cl)c4)c(=O)n3C)n2C)CC(C)O1 (configuration not stated) | - | - | - | - | 14 | -
COC(=O)CSc1nn(-c2ccc(F)cc2)c(=S)s1 | - | - | -5 | - | - | -
Cc1ccc(NS(=O)(=O)c2cc(NC(=O)c3ccc4c(c3)NC(=O)CS4)ccc2Cl)c(C)c1 | - | - | - | - | - | -
COc1ccc(S(=O)(=O)N2CCc3ccccc3C2)cc1C(=O)O | - | - | - | - | - | -
CCC(C(=O)OCC(=O)Nc1c(Cl)cccc1Cl)c1ccccc1 (configuration not stated) | -6.9 | - | - | - | - | -
N=c1n(CCN2CCCCC2)c2ccccc2n1CC(=O)c1ccc(Cl)c(Cl)c1 | -4.8 | - | - | - | - | -
CC(C)Oc1ccccc1OCCCOc1cccc2cccnc12 | -6.56 | - | - | - | - | -
CCN1CCN(S(=O)(=O)c2ccc(F)c(C(=O)Nc3c(F)cc(F)cc3Br)c2)CC1 | - | - | - | - | - | -
COc1ccccc1OCc1ccc(C(=O)N2CCN(C(=O)c3ccco3)CC2)cc1 | - | - | - | - | - | -
Cn1c(-c2ccc(F)cc2)cnc1NCc1ccc(C#N)cc1 | - | - | - | - | - | -
CC(C)COc1ccc(CN=C(N)N=C(N)N)cc1Cl | - | - | - | - | - | 50
CCOC(=O)CSc1n[nH]c(NC(=O)c2cccc(C)c2)n1 | - | - | - | - | - | -
CC(=O)N1N=C(c2ccc(Br)cc2)OC1(C)CC(=O)Nc1ccccc1 (configuration not stated) | - | - | - | - | 15 | -
C/C(=N\NC(=O)c1c(C)nc2ccccn12)c1ccc(C(C)(C)C)cc1 | - | - | - | - | - | -
C[C@H](NC(=O)[C@H](Cc1ccccc1)n1c(=O)[nH]c2ccccc2c1=O)C(=O)N1CCC[C@H]1C(=O)O | - | - | - | - | - | -
CN(c1ccccc1)S(=O)(=O)c1ccc(NC(=O)c2nc(S(C)(=O)=O)ncc2Cl)cc1 | -4.5 | - | - | - | - | -
COc1cccc(C2CNC3(CCCC(C)C3)c3[nH]c4ccccc4c32)c1OC (configuration not stated) | -4.5 | - | - | - | - | -
Cc1nn2c(N3CCOCC3)cc(C(C)C)nc2c1-c1ccccc1 | - | - | - | - | - | -
SMILES | Kir21 inh | TRPC6 inhibitor | TRPC4 block | TRPC6 act | TRPC4 PAM | TRPC4 agonist
O=C(CSc1ccc2ccccc2c1)N1CCN(c2ccc(O)cc2)CC1 | -4.23 | - | - | - | - | -
Cc1ccc2nc(N(CCCN(C)C)C(=O)c3ccc(S(=O)(=O)N4CCCCCC4)cc3)sc2c1 | - | - | - | - | 14 | 43
CC(Oc1ccc(Cl)cc1)C(=O)NNC(=S)NC(=O)c1ccco1 (configuration not stated) | - | - | - | - | - | 183
CC1=CC(C)(C)n2c(O)c(N=N)c3c(C)c(C)cc1c32 | - | - | - | - | - | -
CC(=O)C1=C(O)C(=O)N(Cc2ccco2)C1c1ccc2c(c1)OCO2 (configuration not stated) | - | - | -7 | - | - | -
Oc1ccccc1-c1nc(NCc2ccco2)c2ccccc2n1 | - | - | - | - | - | -
CCN1/C(=C/c2ccc3ccccc3[n+]2CC)C=Cc2ccccc21 | -12.9 | - | - | - | - | -
CC1CCN(CCOCCOc2ccc(Br)cc2Cl)CC1 | -7.59 | - | - | - | - | -
CCOC(=O)CSc1nnc(-c2ccco2)n1-c1ccccc1 | - | - | - | - | - | -
CN(CC(=O)Nc1sc2c(c1C#N)CCCCC2)Cc1nc2ccccc2c(=O)[nH]1 | - | - | - | - | 16 | -
CCSc1nc2c(sc3nc(C)cc(C)c32)c(=O)[nH]1 | - | - | - | - | - | -
CCOc1ccccc1N1CCN(Cc2ccco2)CC1 | - | - | - | - | - | -
CC(C)(C)C1CCC(OC(=O)C[N+]2(C)CCCCC2)CC1 (configuration not stated) | - | - | - | - | - | -
Cc1nn2c(NCCCn3ccnc3)cc(C(C)C)nc2c1-c1ccccc1 | -5 | - | - | - | - | -
COc1cc(NC(=O)c2sc3nc(C)nc(N4CCOCC4)c3c2C)cc(OC)c1OC | - | - | - | - | - | -
COc1ccc(S(=O)(=O)N2CCc3ccccc3C2)cc1OC | -4.24 | - | - | - | - | -
COCCn1c(C)cc2c(c1=O)C(c1ccco1)C(C#N)=C(N)O2 (configuration not stated) | - | - | - | - | - | -
Cc1ccc(-c2c[nH]c(=S)n2-c2ccccc2)cc1 | - | - | - | - | - | -
CCCN(CCC)CCCNC(=O)c1cc2c(=O)n(C)c3ccccc3c2n1C | - | - | - | - | 16 | 59
Clc1ccc2c(c1)CCc1cccnc1C2=C1CCNCC1 | - | -5.96 | - | - | - | -
COc1ccc(C(CCNCc2ccc(OC(C)C)cc2)c2ccccc2OC)cc1 (configuration not stated) | -9.9 | - | - | - | - | -
Cn1cnnc1SCC(=O)NC1CCCN(Cc2ccc(Cl)cc2)C1 (configuration not stated) | - | - | - | - | - | 46
CCOC(=O)c1nnn2c1nc(N1CCCCC1)c1ccccc12 | - | - | - | - | - | -
CCOC(=O)c1c(C)nc2ccc(Cl)cc2c1-c1ccccc1 | - | - | - | - | - | -
O=C(OCC(=O)N1CCc2ccccc2C1)c1cccc([N+](=O)[O-])c1 | - | - | -6 | - | - | -

Assay outcomes deposited in PubChem by Johns Hopkins Ion Channel Center.
